Calls of active or inactive are those of the source.
How the values were obtained:
Staphylococcus aureus [1] = test: Antibacterial activity against methicillin-sensitive Staphylococcus aureus ATCC 6538 measured after overnight incubation by broth double-dilution method; assay type: functional
How it was run: (§1)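 MIC by broth double-dilution in liquid Mueller-Hinton medium. Values are reported in µg/mL.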

Staphylococcus aureus [2] = test: Antibacterial activity against methicillin-sensitive Staphylococcus aureus ATCC 25923 measured after overnight incubation by broth double-dilution method; assay type: functional; how it was run: as §1
Staphylococcus aureus [3] = test: Antibacterial activity against methicillin-sensitive Staphylococcus aureus ATCC 29213 measured after overnight incubation by broth double-dilution method; assay type: functional; how it was run: as §1
Staphylococcus aureus [4] = test: Antibacterial activity against methicillin-resistant Staphylococcus aureus ATCC 33591 measured after overnight incubation by broth double-dilution method; assay type: functional; how it was run: as §1
Staphylococcus aureus [5] = test: Antibacterial activity against methicillin-resistant Staphylococcus aureus 1 measured after overnight incubation by broth double-dilution method; assay type: functional; how it was run: as §1
Staphylococcus aureus [6] = test: Antibacterial activity against methicillin-resistant Staphylococcus aureus 2 measured after overnight incubation by broth double-dilution method; assay type: functional; how it was run: as §1
Staphylococcus aureus [7] = test: Antibacterial activity against methicillin-resistant Staphylococcus aureus BRS3 measured after overnight incubation by broth double-dilution method; assay type: functional; how it was run: as §1
Staphylococcus aureus [8] = test: Antibacterial activity against methicillin-resistant Staphylococcus aureus C1 measured after overnight incubation by broth double-dilution method; assay type: functional; how it was run: as §1
Staphylococcus aureus [9] = test: Antibacterial activity against methicillin-resistant Staphylococcus aureus C2 measured after overnight incubation by broth double-dilution method; assay type: functional; how it was run: as §1
Staphylococcus aureus [10] = test: Antibacterial activity against methicillin-resistant Staphylococcus aureus C7 measured after overnight incubation by broth double-dilution method; assay type: functional; how it was run: as §1
Staphylococcus aureus [11] = test: Antibacterial activity against methicillin-resistant Staphylococcus aureus C14 measured after overnight incubation by broth double-dilution method; assay type: functional; how it was run: as §1
Staphylococcus aureus [12] = test: Antibacterial activity against methicillin-resistant Staphylococcus aureus C16 measured after overnight incubation by broth double-dilution method; assay type: functional; how it was run: as §1
Staphylococcus aureus [13] = test: Antibacterial activity against methicillin-resistant Staphylococcus aureus C19 measured after overnight incubation by broth double-dilution method; assay type: functional; how it was run: as §1
Staphylococcus aureus [14] = test: Antibacterial activity against methicillin-resistant Staphylococcus aureus G1 measured after overnight incubation by broth double-dilution method; assay type: functional; how it was run: as §1
Staphylococcus aureus [15] = test: Antibacterial activity against methicillin-resistant Staphylococcus aureus G6 measured after overnight incubation by broth double-dilution method; assay type: functional; how it was run: as §1
Staphylococcus aureus [16] = test: Antibacterial activity against methicillin-resistant Staphylococcus aureus G12 measured after overnight incubation by broth double-dilution method; assay type: functional; how it was run: as §1
Staphylococcus aureus [17] = test: Antibacterial activity against methicillin-resistant Staphylococcus aureus G14 measured after overnight incubation by broth double-dilution method; assay type: functional; how it was run: as §1
Staphylococcus aureus [18] = test: Antibacterial activity against methicillin-resistant Staphylococcus aureus NRS4 measured after overnight incubation by broth double-dilution method; assay type: functional; how it was run: as §1
Staphylococcus aureus [19] = test: Antibacterial activity against methicillin-resistant Staphylococcus aureus NRS51 measured after overnight incubation by broth double-dilution method; assay type: functional; how it was run: as §1
Staphylococcus aureus [20] = test: Antibacterial activity against methicillin-resistant Staphylococcus aureus NRS77 measured after overnight incubation by broth double-dilution method; assay type: functional; how it was run: as §1
Staphylococcus aureus [21] = test: Antibacterial activity against methicillin-resistant Staphylococcus aureus S14 measured after overnight incubation by broth double-dilution method; assay type: functional; how it was run: as §1
Staphylococcus aureus [22] = test: Antibacterial activity against methicillin-resistant Staphylococcus aureus S17 measured after overnight incubation by broth double-dilution method; assay type: functional; how it was run: as §1
Staphylococcus aureus [23] = test: Antibacterial activity against methicillin-resistant Staphylococcus aureus S22 measured after overnight incubation by broth double-dilution method; assay type: functional; how it was run: as §1
Staphylococcus aureus [24] = test: Antibacterial activity against methicillin-resistant Staphylococcus aureus S24 measured after overnight incubation by broth double-dilution method; assay type: functional; how it was run: as §1
Staphylococcus aureus [25] = test: Antibacterial activity against methicillin-resistant Staphylococcus aureus USA100 measured after overnight incubation by broth double-dilution method; assay type: functional; how it was run: as §1
Staphylococcus aureus [26] = test: Antibacterial activity against methicillin-resistant Staphylococcus aureus USA200 measured after overnight incubation by broth double-dilution method; assay type: functional; how it was run: as §1
Staphylococcus aureus [27] = test: Antibacterial activity against methicillin-resistant Staphylococcus aureus USA300 measured after overnight incubation by broth double-dilution method; assay type: functional; how it was run: as §1
Staphylococcus aureus [28] = test: Antibacterial activity against methicillin-resistant Staphylococcus aureus USA600 measured after overnight incubation by broth double-dilution method; assay type: functional; how it was run: as §1
[29] = test system: Staphylococcus epidermidis; test: Antibacterial activity against Staphylococcus epidermidis ATCC 35984 measured after overnight incubation by broth double-dilution method; assay type: functional; conditions: RP62A
How it was run: (§2)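 MIC by broth double-dilution in Mueller-Hinton medium. Re-testing at the time-kill inoculum used 1×10^6 CFU/mL.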

Enterococcus faecalis [30] = test: Antibacterial activity against Enterococcus faecalis ATCC 29212 measured after overnight incubation by broth double-dilution method; assay type: functional; how it was run: as §2
Enterococcus faecalis [31] = test: Antibacterial activity against Enterococcus faecalis ATCC 49533 measured after overnight incubation by broth double-dilution method; assay type: functional; how it was run: as §2
Enterococcus faecium = test: Antibacterial activity against Enterococcus faecium BM4105-RF measured after overnight incubation by broth double-dilution method; assay type: functional; how it was run: as §1
Enterococcus = test: Antibacterial activity against Vancomycin-resistant Enterococcus measured after overnight incubation by broth double-dilution method; assay type: functional; how it was run: as §1
Listeria monocytogenes = test: Antibacterial activity against Listeria monocytogenes ATCC 19115 measured after overnight incubation by broth double-dilution method; assay type: functional; how it was run: as §2
[32] = test system: Mycolicibacterium smegmatis; test: Antibacterial activity against Mycobacterium smegmatis MC2-155 measured after overnight incubation by broth double-dilution method; assay type: functional; conditions: str. MC2 155; how it was run: as §1
Staphylococcus aureus [33] = test: Bacteriostatic activity against methicillin-resistant Staphylococcus aureus S22 at 0.5 times MIC measured up to 3 to 6 hrs by time kill analysis; assay type: functional
Staphylococcus aureus [34] = test: Bacteriostatic activity against methicillin-resistant Staphylococcus aureus S22 at MIC measured up to 3 to 6 hrs by time kill analysis; assay type: functional
Staphylococcus aureus [35] = test: Bacteriostatic activity against methicillin-resistant Staphylococcus aureus S22 at 4 times MIC measured after 24 hrs by time kill analysis; assay type: functional
[36] = test system: Staphylococcus epidermidis RP62A; test: Inhibition of thioredoxin reductase in Staphylococcus epidermidis ATCC 35984 assessed as induction of ROS production at 1 to 4 times MIC measured after 1 hr by DCFH-DA staining-based fluorescence microscopic analysis
How it was run: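 Untreated cells served as the negative control and 1 mM H2O2 as the positive control. Cells were stained with DCFH-DA (40 µg/mL) and ROS were visualized by fluorescence microscopy.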

Staphylococcus aureus [37] = test: Antibacterial activity against methicillin-resistant Staphylococcus aureus S22 using 1 10^6CFU/ml measured after overnight incubation by broth double-dilution method; assay type: functional
[38] = Cytotoxicity against HEK293 cells assessed as cell death up to 10 ug/ml measured after 24 hrs by resazurin dye-based fluorescence analysis relative to untreated control; assay type: toxicity; conditions: human, hek293, 24 h
Acinetobacter baumannii = test: Antibacterial activity against Acinetobacter baumannii ATCC 19606 measured after overnight incubation by broth double-dilution method; assay type: functional; how it was run: as §2
Enterobacter cloacae = test: Antibacterial activity against Enterobacter cloacae ATCC 13047 measured after overnight incubation by broth double-dilution method; assay type: functional; conditions: subsp. cloacae ATCC 13047; how it was run: as §1
Escherichia coli = test: Antibacterial activity against Escherichia coli MC1061 measured after overnight incubation by broth double-dilution method; assay type: functional; how it was run: as §1
Klebsiella pneumoniae = test: Antibacterial activity against Klebsiella pneumoniae ATCC 27736 measured after overnight incubation by broth double-dilution method; assay type: functional; how it was run: as §1
Pseudomonas aeruginosa = test: Antibacterial activity against Pseudomonas aeruginosa ATCC 27853 measured after overnight incubation by broth double-dilution method; assay type: functional; how it was run: as §2
Salmonella enterica = test: Antibacterial activity against Salmonella enterica ATCC 14028 measured after overnight incubation by broth double-dilution method; assay type: functional; how it was run: as §2
[39] = test system: Staphylococcus epidermidis; test: Antibacterial activity against Staphylococcus epidermidis ATCC 12228 measured after overnight incubation by broth double-dilution method; assay type: functional; how it was run: as §2

CCCCCCn1sc2ccccc2c1=O
> 125 µg/mL: MIC (Enterococcus faecalis [30]) | MIC (Enterococcus faecalis [31])
active: Activity (Staphylococcus aureus [33]) | Activity (Staphylococcus aureus [34]) | Activity (Staphylococcus aureus [35]) | Activity [36] | Activity (Staphylococcus aureus [37])
3.9 µg/mL: MIC (Staphylococcus aureus [2]) | MIC (Staphylococcus aureus [3]) | MIC (Staphylococcus aureus [6]) | MIC (Staphylococcus aureus [7]) | MIC (Staphylococcus aureus [8]) | MIC (Staphylococcus aureus [9]) | MIC (Staphylococcus aureus [10]) | MIC (Staphylococcus aureus [11]) | MIC (Staphylococcus aureus [15]) | MIC (Staphylococcus aureus [18]) | MIC (Staphylococcus aureus [19]) | MIC (Staphylococcus aureus [20]) | MIC (Staphylococcus aureus [22]) | MIC (Staphylococcus aureus [23]) | MIC (Staphylococcus aureus [24]) | MIC (Staphylococcus aureus [27]) | MIC (Listeria monocytogenes)
≤ 0.25 µg/mL: MIC (Staphylococcus aureus [21])
0.5 µg/mL: MIC (Staphylococcus aureus [14])
7.8 µg/mL: MIC (Staphylococcus aureus [1]) | MIC (Staphylococcus aureus [12]) | MIC (Staphylococcus aureus [25]) | MIC (Staphylococcus aureus [26]) | MIC (Staphylococcus aureus [28]) | MIC (Enterococcus faecium)
2 µg/mL: MIC (Staphylococcus aureus [4]) | MIC (Staphylococcus aureus [5]) | MIC (Staphylococcus aureus [13]) | MIC (Staphylococcus aureus [16]) | MIC (Staphylococcus aureus [17]) | MIC [29] | MIC (Enterococcus) | MIC [32]

O=c1c2ccccc2sn1-c1cccc2ccccc12
0.25 µg/mL: MIC [29]
0.5 µg/mL: MIC (Staphylococcus aureus [3]) | MIC (Staphylococcus aureus [4]) | MIC (Staphylococcus aureus [6]) | MIC (Staphylococcus aureus [9]) | MIC (Staphylococcus aureus [13]) | MIC (Staphylococcus aureus [15]) | MIC (Staphylococcus aureus [16]) | MIC (Staphylococcus aureus [24]) | MIC (Staphylococcus aureus [25]) | MIC (Enterococcus)
> 125 µg/mL: MIC (Staphylococcus aureus [1]) | MIC (Enterococcus faecalis [30]) | MIC (Enterococcus faecalis [31]) | MIC (Enterococcus faecium)
1 µg/mL: MIC (Staphylococcus aureus [5]) | MIC (Staphylococcus aureus [10]) | MIC (Staphylococcus aureus [19]) | MIC (Staphylococcus aureus [22]) | MIC (Staphylococcus aureus [23]) | MIC [32]
> 20%: Activity [38]
2 µg/mL: MIC (Staphylococcus aureus [2]) | MIC (Staphylococcus aureus [7]) | MIC (Staphylococcus aureus [8]) | MIC (Staphylococcus aureus [11]) | MIC (Staphylococcus aureus [14]) | MIC (Staphylococcus aureus [17]) | MIC (Staphylococcus aureus [18]) | MIC (Staphylococcus aureus [20]) | MIC (Staphylococcus aureus [26]) | MIC (Staphylococcus aureus [27]) | MIC (Staphylococcus aureus [28]) | MIC (Listeria monocytogenes)
15.6 µg/mL: MIC (Staphylococcus aureus [12])
≤ 0.25 µg/mL: MIC (Staphylococcus aureus [21])

NCC[C@H](O)C(=O)N[C@@H]1C[C@H](N)[C@@H](O[C@H]2O[C@H](CN)[C@@H](O)[C@H](O)[C@H]2O)[C@H](O)[C@H]1O[C@H]1O[C@H](CO)[C@@H](O)[C@H](N)[C@H]1O [AMIKACIN]
31.3 µg/mL: MIC (Staphylococcus aureus [4]) | MIC (Staphylococcus aureus [5]) | MIC (Staphylococcus aureus [11]) | MIC (Staphylococcus aureus [12]) | MIC (Staphylococcus aureus [14]) | MIC (Staphylococcus aureus [17]) | MIC (Staphylococcus aureus [18]) | MIC (Staphylococcus aureus [22]) | MIC (Staphylococcus aureus [24]) | MIC (Pseudomonas aeruginosa) | MIC [39]
> 125 µg/mL: MIC (Enterococcus faecalis [31])
≤ 0.25 µg/mL: MIC (Staphylococcus aureus [2]) | MIC [32]
7.8 µg/mL: MIC (Staphylococcus aureus [10]) | MIC (Staphylococcus aureus [21]) | MIC (Staphylococcus aureus [23]) | MIC (Acinetobacter baumannii) | MIC (Salmonella enterica)
active: Activity (Staphylococcus aureus [33]) | Activity (Staphylococcus aureus [34]) | Activity (Staphylococcus aureus [37])
125 µg/mL: MIC (Enterococcus faecalis [30]) | MIC (Enterococcus faecium)
0.5 µg/mL: MIC (Staphylococcus aureus [20])
62.5 µg/mL: MIC (Staphylococcus aureus [3]) | MIC (Staphylococcus aureus [7]) | MIC (Staphylococcus aureus [25]) | MIC (Staphylococcus aureus [26]) | MIC (Staphylococcus aureus [27]) | MIC (Staphylococcus aureus [28]) | MIC (Enterococcus)
2 µg/mL: MIC (Staphylococcus aureus [1]) | MIC (Staphylococcus aureus [8]) | MIC (Staphylococcus aureus [9]) | MIC (Escherichia coli)
1 µg/mL: MIC (Enterobacter cloacae) | MIC (Klebsiella pneumoniae)
15.6 µg/mL: MIC (Staphylococcus aureus [15]) | MIC (Staphylococcus aureus [16]) | MIC (Staphylococcus aureus [19]) | MIC [29]
3.9 µg/mL: MIC (Staphylococcus aureus [6]) | MIC (Staphylococcus aureus [13]) | MIC (Listeria monocytogenes)

Source: ChEMBL document CHEMBL3864121, “Development of ebsulfur analogues as potent antibacterials against methicillin-resistant Staphylococcus aureus” (Bioorg Med Chem, 2016)
